From ChEMBL document CHEMBL3351464, “Identifying novel selective non-nucleoside DNA methyltransferase 1 inhibitors through docking-based virtual screening” (J Med Chem, 2014)
The source made the active and inactive calls. The calls are words filed in the database; no cut-off is given here.

How the values were obtained:
[1] = target: T1, DNA (cytosine-5)-methyltransferase 1 (Mus musculus, UniProt P13864); assay: Inhibition of N-terminal His6-tagged mouse DNMT1 (731 to 1602 residues) expressed in Escherichia coli BL21 (DE3) incubated for 15 mins before addition of [3H]-SAM and poly(dI-dC).poly(dI-dC) by liquid scintillation counting based radioactive methylation assay
T1 sequence (P13864 whole entry, the tested form may be a part): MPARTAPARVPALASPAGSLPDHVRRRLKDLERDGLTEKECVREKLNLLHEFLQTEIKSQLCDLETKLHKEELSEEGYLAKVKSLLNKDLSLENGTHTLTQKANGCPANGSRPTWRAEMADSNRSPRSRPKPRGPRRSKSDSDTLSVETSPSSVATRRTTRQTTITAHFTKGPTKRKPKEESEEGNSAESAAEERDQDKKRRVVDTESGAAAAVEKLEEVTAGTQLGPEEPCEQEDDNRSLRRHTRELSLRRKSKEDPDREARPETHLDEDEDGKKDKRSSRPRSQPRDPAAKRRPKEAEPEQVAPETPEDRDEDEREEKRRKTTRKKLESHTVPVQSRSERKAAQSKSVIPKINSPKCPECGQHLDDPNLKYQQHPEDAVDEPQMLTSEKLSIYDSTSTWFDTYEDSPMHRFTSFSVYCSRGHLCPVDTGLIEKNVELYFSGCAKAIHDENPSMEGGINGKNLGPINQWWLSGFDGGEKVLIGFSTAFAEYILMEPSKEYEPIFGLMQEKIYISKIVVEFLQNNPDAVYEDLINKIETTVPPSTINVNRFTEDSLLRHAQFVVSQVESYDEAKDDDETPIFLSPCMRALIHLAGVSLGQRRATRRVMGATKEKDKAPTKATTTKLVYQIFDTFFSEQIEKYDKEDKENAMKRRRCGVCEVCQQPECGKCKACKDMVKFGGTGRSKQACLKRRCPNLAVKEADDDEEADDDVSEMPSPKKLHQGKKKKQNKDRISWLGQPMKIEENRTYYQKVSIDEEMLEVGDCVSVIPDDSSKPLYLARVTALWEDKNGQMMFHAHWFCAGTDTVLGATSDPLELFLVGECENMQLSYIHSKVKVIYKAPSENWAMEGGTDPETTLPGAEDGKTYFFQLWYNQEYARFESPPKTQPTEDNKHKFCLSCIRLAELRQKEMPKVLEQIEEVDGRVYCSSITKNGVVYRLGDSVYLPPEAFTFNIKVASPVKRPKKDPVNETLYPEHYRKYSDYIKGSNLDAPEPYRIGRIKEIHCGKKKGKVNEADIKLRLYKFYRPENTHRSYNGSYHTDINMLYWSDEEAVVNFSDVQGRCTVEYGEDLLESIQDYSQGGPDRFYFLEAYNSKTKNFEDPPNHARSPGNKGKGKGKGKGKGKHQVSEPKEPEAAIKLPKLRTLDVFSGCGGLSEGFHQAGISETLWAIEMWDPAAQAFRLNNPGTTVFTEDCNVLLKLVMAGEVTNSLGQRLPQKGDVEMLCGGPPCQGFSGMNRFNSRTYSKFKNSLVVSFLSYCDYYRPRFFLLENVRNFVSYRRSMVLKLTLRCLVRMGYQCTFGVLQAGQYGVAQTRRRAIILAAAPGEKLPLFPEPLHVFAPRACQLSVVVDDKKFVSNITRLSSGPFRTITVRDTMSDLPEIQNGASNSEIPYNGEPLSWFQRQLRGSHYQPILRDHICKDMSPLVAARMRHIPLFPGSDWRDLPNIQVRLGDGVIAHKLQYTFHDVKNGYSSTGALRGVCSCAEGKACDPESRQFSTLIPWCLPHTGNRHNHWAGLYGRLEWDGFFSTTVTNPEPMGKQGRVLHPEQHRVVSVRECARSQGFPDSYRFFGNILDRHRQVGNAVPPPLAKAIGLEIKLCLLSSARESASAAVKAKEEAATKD
Method in brief: (§1)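 Enzyme was preincubated with compound for 15 min at room temperature, then reacted for 60 min at 37°C. Products were filter-captured, washed and counted by scintillation. IC50 came from a nonlinear dose-response fit; single-point tests used 50 µM.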

[2] = system: HCT-116; assay: Antiproliferative activity against human HCT116 cells assessed as inhibition of cell proliferation at 1.25 to 10 uM after 24 to 72 hrs by MTT assay; format: functional, cell-based
Method in brief: (§2)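 HCT116 maintained in McCoy's 5A and Capan-1 in DMEM, each with 10% FBS, at 37°C under 5% CO2. Cells were exposed to a range of compound concentrations from DMSO stocks, with DMSO-matched controls. Viability was read by MTT absorbance at 490 nm, and percent proliferation was normalized to control cells.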

[3] = system: CAPAN-1; assay: Antiproliferative activity against human Capan1 cells assessed as inhibition of cell proliferation at 1.25 to 10 uM after 24 to 72 hrs by MTT assay; format: functional, cell-based; method in brief: as §2
[4] = Binding affinity to DNA (unknown origin) at 0.0625 to 0.5 mM by ethidium bromide dye based agarose gel electrophoresis method
[5] = target: DNA (cytosine-5)-methyltransferase 1 (Mus musculus) (UniProt P13864); assay: Inhibition of N-terminal His6-tagged mouse DNMT1 (731 to 1602 residues) at 200 uM expressed in Escherichia coli BL21 (DE3) incubated for 2 hrs using S-adenosylmethionine by ELISA
Sequence of DNA (cytosine-5)-methyltransferase 1 (Mus musculus) (P13864 whole entry, the tested form may be a part): as above
Method in brief: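 Mouse DNMT1 was purified by HisTrap, SUMO-tag cleavage, heparin and gel filtration. 200 nM enzyme was incubated with 200 μM compound (1% DMSO) and AdoMet in DNMT assay buffer at 37°C for 2 h. Capture and detection antibodies were then applied, followed by developer for 10 min at room temperature. Absorbance was read at 450 nm, with AdoHcy as reference.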

[6] = target: DNA (cytosine-5)-methyltransferase 1 (Mus musculus) (UniProt P13864); assay: Inhibition of N-terminal His6-tagged mouse DNMT1 (731 to 1602 residues) expressed in Escherichia coli BL21 (DE3) at 50 uM incubated for 15 mins before addition of [3H]-SAM and poly(dI-dC).poly(dI-dC) by liquid scintillation counting based radioactive methylation assay; method in brief: as §1
[7] = target: DNA (cytosine-5)-methyltransferase 3A (Homo sapiens, UniProt Q9Y6K1); assay: Inhibition of DNMT3A (unknown origin) incubated for 15 mins before addition of [3H]-SAM and poly(dI-dC).poly(dI-dC) by liquid scintillation counting based radioactive methylation assay
Sequence of DNA (cytosine-5)-methyltransferase 3A (Q9Y6K1 whole entry, looked up): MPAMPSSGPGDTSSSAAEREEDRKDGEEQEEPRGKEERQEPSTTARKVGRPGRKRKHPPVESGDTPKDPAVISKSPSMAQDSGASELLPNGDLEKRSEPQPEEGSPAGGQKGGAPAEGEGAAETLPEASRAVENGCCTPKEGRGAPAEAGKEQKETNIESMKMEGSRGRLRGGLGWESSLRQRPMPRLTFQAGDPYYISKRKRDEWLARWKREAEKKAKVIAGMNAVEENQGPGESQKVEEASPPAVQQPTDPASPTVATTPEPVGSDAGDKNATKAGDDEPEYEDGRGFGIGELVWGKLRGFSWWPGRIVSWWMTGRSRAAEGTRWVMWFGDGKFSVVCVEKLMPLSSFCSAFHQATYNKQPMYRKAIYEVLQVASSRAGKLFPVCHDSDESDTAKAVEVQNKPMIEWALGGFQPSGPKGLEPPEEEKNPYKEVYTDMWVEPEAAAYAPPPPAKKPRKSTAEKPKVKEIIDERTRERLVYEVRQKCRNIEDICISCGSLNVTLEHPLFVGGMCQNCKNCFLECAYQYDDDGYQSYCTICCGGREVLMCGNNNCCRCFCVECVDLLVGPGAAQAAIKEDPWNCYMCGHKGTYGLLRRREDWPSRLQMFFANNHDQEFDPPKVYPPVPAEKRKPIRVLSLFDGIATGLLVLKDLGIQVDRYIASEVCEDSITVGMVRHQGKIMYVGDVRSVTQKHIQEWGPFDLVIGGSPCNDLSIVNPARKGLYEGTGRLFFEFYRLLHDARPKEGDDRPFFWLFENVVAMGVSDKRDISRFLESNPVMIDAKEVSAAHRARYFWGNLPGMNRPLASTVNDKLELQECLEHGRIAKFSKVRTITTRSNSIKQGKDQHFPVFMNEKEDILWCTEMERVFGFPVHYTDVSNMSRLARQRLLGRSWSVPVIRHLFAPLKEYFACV

[8] = target: DNA (cytosine-5)-methyltransferase 3B (Homo sapiens, UniProt Q9UBC3); assay: Inhibition of DNMT3B (unknown origin) incubated for 15 mins before addition of [3H]-SAM and poly(dI-dC).poly(dI-dC) by liquid scintillation counting based radioactive methylation assay
[9] = target: T2, Histone-lysine N-methyltransferase EHMT2 (Homo sapiens, UniProt Q96KQ7); assay: Inhibition of G9a (unknown origin) incubated for 15 mins before addition of biotinylated peptide H3 (1 to 21) and SAM by methylation assay
T2 sequence (Q96KQ7 whole entry): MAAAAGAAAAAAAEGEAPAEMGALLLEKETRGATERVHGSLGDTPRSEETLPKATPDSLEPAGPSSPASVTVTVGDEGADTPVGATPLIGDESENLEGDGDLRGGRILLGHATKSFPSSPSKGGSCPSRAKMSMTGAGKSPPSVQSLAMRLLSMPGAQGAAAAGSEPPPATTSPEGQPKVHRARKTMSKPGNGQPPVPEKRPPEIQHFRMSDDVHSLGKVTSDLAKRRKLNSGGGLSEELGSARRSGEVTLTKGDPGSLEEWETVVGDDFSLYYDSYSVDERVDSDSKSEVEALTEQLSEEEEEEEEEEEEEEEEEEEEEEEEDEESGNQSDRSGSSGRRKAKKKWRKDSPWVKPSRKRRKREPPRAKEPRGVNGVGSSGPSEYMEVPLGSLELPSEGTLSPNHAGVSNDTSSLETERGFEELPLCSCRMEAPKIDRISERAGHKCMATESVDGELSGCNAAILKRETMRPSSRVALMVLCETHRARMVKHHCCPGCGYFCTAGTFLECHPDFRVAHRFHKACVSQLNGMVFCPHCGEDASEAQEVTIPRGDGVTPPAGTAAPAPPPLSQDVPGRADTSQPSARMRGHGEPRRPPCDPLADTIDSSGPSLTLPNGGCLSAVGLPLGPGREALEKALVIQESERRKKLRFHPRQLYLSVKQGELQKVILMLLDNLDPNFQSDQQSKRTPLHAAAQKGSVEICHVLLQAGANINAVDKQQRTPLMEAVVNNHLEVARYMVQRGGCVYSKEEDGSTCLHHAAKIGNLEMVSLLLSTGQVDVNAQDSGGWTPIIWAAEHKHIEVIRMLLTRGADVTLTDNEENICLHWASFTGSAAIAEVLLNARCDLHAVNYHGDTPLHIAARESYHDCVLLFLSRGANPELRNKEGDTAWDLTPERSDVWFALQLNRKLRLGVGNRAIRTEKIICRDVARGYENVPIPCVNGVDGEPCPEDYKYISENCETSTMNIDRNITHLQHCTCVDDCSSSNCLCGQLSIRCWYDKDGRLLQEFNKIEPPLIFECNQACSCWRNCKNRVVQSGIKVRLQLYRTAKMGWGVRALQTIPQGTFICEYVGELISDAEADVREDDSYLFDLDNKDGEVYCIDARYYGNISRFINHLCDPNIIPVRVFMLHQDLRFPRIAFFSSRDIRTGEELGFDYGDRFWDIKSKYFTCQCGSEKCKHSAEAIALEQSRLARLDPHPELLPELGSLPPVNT
Method in brief: (§3)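 AlphaLISA assays were run in modified Tris pH 9.0 with 100 nM biotinylated H3(1-21) and SAM at Km: MLL1 2 nM enzyme with 2 μM SAM; SUV39H1 3 nM with 20 μM; SET7/9 0.2 nM with 0.22 μM; G9a 0.03 nM with 50 μM. Enzyme and compound were preincubated for 15 min, then reacted for 60 min at room temperature before the beads were added. IC50 came from a nonlinear dose-response fit.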

[10] = target: T3, Histone-lysine N-methyltransferase SUV39H1 (Homo sapiens, UniProt O43463); assay: Inhibition of SUV39H1 (unknown origin) incubated for 15 mins before addition of biotinylated peptide H3 (1 to 21) and SAM by methylation assay; method in brief: as §3
T3 sequence (O43463 whole entry): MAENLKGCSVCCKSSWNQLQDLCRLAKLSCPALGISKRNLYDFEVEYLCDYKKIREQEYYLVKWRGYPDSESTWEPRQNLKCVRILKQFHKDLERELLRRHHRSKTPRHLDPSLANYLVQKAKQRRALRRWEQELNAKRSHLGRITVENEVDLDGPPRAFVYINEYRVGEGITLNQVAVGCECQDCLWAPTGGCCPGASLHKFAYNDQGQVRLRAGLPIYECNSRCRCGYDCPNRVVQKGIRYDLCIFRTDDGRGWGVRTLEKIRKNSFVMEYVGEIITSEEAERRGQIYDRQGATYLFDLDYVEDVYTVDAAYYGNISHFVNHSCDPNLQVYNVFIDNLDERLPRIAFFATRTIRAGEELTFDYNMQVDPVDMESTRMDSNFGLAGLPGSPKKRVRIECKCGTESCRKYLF

[11] = target: Histone-lysine N-methyltransferase 2A (Homo sapiens, UniProt Q03164); assay: Inhibition of MLL1 (unknown origin) incubated for 15 mins before addition of biotinylated peptide H3 (1 to 21) and SAM by methylation assay; method in brief: as §3
[12] = target: T4, Histone-lysine N-methyltransferase SETD7 (Homo sapiens, UniProt Q8WTS6); assay: Inhibition of SET7/9 (unknown origin) incubated for 15 mins before addition of biotinylated peptide H3 (1 to 21) and SAM by methylation assay; method in brief: as §3
T4 sequence (Q8WTS6 whole entry): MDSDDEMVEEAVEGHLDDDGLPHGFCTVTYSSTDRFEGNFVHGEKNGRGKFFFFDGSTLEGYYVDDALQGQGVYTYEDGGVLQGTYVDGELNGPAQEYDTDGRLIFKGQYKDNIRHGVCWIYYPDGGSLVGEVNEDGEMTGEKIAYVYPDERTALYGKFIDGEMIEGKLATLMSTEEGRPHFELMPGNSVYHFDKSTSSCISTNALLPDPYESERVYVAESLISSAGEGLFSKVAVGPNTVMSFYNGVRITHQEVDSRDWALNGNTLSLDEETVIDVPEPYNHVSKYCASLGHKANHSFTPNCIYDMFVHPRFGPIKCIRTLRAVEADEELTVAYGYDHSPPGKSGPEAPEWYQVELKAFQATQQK

[13] = target: DNA (cytosine-5)-methyltransferase 1 (Mus musculus) (UniProt P13864); assay: (§4) Binding affinity to N-terminal His6-tagged mouse DNMT1 (731 to 1602 residues) expressed in Escherichia coli BL21 (DE3) by SPR assay
Method in brief: (§5)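 Measured by SPR at 25°C. Purified mouse DNMT1 was amine-coupled to a CM5 chip in 10 mM sodium acetate pH 5.0 and equilibrated overnight in HBS-EP (10 mM HEPES pH 7.4, 150 mM NaCl, 3 mM EDTA, 0.05% P20, 0.1% DMSO). Serially diluted compounds were injected with 120 s contact and 120 s dissociation, and KD was derived by the instrument evaluation software.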

[14] = target: T1, DNA (cytosine-5)-methyltransferase 1; assay: as §4; method in brief: as §5

Row | SMILES | IC50 [1] | inhibition [6] | other results
1 | O[C@H](CNCCc1c[nH]c2ccccc12)Cn1c2ccccc2c2ccccc21 | 7.3 µM |  | inhibition [2]: Active; inhibition [3]: Active
2 | O[C@@H](CNCCc1c[nH]c2ccccc12)Cn1c2ccccc2c2ccccc21 | 15.6 µM |  | inhibition [2]: Active; inhibition [3]: Active
3 | CC(C)NC[C@@H](O)COC(Cn1c2ccccc2c2ccccc21)Cn1c2ccccc2c2ccccc21 | 2.5 µM |  | inhibition [2]: Active; inhibition [3]: Active
4 | CC(C)NC[C@H](O)COC(Cn1c2ccccc2c2ccccc21)Cn1c2ccccc2c2ccccc21 | 1.8 µM |  | inhibition [2]: Active; inhibition [3]: Active
5 | COc1cccc2c1C(=O)c1c(O)c3c(c(O)c1C2=O)C[C@@](O)(C(=O)CO)C[C@@H]3O[C@H]1C[C@H](N)[C@H](O)[C@H](C)O1 |  |  | Activity [4]: Active
6 | Cc1cc(Nc2ccc(NC(=O)c3ccc(Nc4ccnc5ccccc45)cc3)cc2)nc(N)n1 |  |  | Activity [4]: Active
7 | Nc1ncnc2c1ncn2[C@@H]1O[C@H](CSCC[C@H](N)C(=O)O)[C@@H](O)[C@H]1O |  |  | inhibition [5]: Active
8 | CC1CCN(CC(O)Cn2c3ccccc3c3ccccc32)CC1 (racemic) | 84.1 µM | 52.4% | 
9 | OC(CNCc1ccccc1)Cn1c2c(c3ccccc31)CCCC2 (racemic) | 80.9 µM | 62.9% | 
10 | OC(CNCCc1c[nH]c2ccccc12)Cn1c2ccccc2c2ccccc21 (racemic) | 10.3 µM |  | inhibition [5]: > 60%; Activity [4]: inactive; IC50 [7]: > 200 µM; IC50 [8]: > 200 µM; IC50 [9]: > 150 µM; IC50 [10]: > 150 µM; IC50 [11]: > 150 µM; IC50 [12]: > 150 µM; Activity [13]: Dose-dependent effect; Kd [14]: 1.09 µM
11 | OC(CNCCc1c[nH]c2ccccc12)Cn1c2ccc(Cl)cc2c2cc(Cl)ccc21 (racemic) | 2.5 µM | 89.5% | 
12 | OC(CNCCc1ccccc1)Cn1c2ccccc2c2ccccc21 (racemic) | 20.7 µM | 73.9% | 
13 | COCCNCC(O)Cn1c2ccccc2c2ccccc21 (racemic) | 29.6 µM | 71% | 
14 | OCCNCC(O)Cn1c2ccc(Br)cc2c2cc(Br)ccc21 (racemic) | 14.1 µM | 99.7% | 
15 | CCCN(CCC)CC(O)Cn1c2ccccc2c2ccccc21 (racemic) |  | 5.5% | 
16 | CNCC(O)Cn1c(C)c(C)c2ccccc21 (racemic) |  | 1.1% | 
17 | COc1ccc(NCC(O)Cn2c3ccccc3c3ccccc32)cc1 (racemic) |  | 0.6% | 
18 | Cc1c(C)n(CC(O)CNC2CCCCC2)c2ccccc12 (racemic) |  | 2.4% | 
19 | OC(CN1CCOCC1)Cn1c2ccccc2c2ccccc21 (racemic) |  | -5% | 
20 | OC(CNC1CC1)Cn1c2ccccc2c2ccccc21 (racemic) |  | 42.6% | 
21 | OC(CNCC1CCCO1)Cn1c2ccccc2c2ccccc21 (racemic) |  | 40.1% | 
22 | OC(CNCCOc1ccccc1)Cn1c2ccccc2c2ccccc21 (racemic) |  | 29.7% | 
23 | OCCCNCC(O)Cn1c2ccccc2c2ccccc21 (racemic) |  | 42.5% | 
